Assay results collected from several papers.
Converted amounts (≈) assume the structure as drawn.

SMILES	organism	assay	system	conditions	endpoint	value
Cc1cc2nc(C(=O)N3CCNCC3)cc(-c3ccccc3Cl)c2c(C)c1-c1ccncc1	Mycobacterium tuberculosis	microbial growth	H37RV	–	MIC90	10 µM (≈ 4.57 µg/mL)
Cc1ccc2nc(-c3ccc(Cl)cc3)cn2c1	Trypanosoma cruzi	parasite growth	TULAHUEN	6 days, intracellular, amastigote	EC90	> 5 µM
Cc1cc2nc(C(=O)N3CCOCC3)cc(-c3ccccc3Cl)c2c(C)c1-c1ccncc1	Mycobacterium tuberculosis	microbial growth	H37RV	–	MIC90	15 µM (≈ 6.87 µg/mL)
Cn1cc(-c2nc(N3CCC(c4ccccn4)C3)c3ccccc3n2)cn1 (stereo not drawn)	Trypanosoma cruzi	parasite growth, imaging	U2OS	intracellular, amastigote	IC50	2.57 µM
CCN1CCc2c(sc(N)c2C(=O)NCc2ccccc2OC)C1	Mycobacterium tuberculosis	microbial growth, resazurin	H37RV	–	MIC	> 200 µM
N#Cc1cccc(-c2nc(N3CCC(c4ccccn4)C3)c3ccccc3n2)c1 (stereo not drawn)	Trypanosoma cruzi	parasite growth, imaging	U2OS	intracellular, amastigote	IC50	6.92 µM
CC1=NN(CNC(=O)c2ccccn2)C(=O)C1=NNn1c(-c2ccccc2)nc2ccccc2c1=O	Monascus purpureus	microbial growth, broth dilution	–	–	MIC	104 µM (≈ 50 µg/mL)
CCOC(=O)c1c(NC(=O)c2ccccc2)sc2c1CCN(CC)C2	Mycobacterium tuberculosis	microbial growth, resazurin	H37RV	–	MIC	279 µM (≈ 100 µg/mL)
O=C(N[C@@H](Cc1ccccc1)C(=O)c1cc(-c2ccccc2)no1)[C@H](Cc1ccccc1)NC(=O)N1CCOCC1 (mixture of isomers)	Trypanosoma cruzi	parasite growth	TULAHUEN	intracellular, amastigote	IC50	28 µM
c1ccc(-c2nc(N3CCCC3)c3ccccc3n2)nc1	Trypanosoma cruzi	parasite growth, imaging	U2OS	intracellular, amastigote	IC50	3.1 µM
Nc1nc(O)c2ncn(COC(CO)CO)c2n1	Human betaherpesvirus 5	cytopathic effect	AD169	–	IC50	0.9 µM
c1ccc(-c2nc(N3CCC(c4ccccn4)C3)c3ccccc3n2)nc1 (stereo not drawn)	Trypanosoma cruzi	parasite growth, imaging	U2OS	intracellular, amastigote	IC50	1.2 µM
O=C(O)c1cn(C2CC2)c2cc(N3CCNCC3)c(F)cc2c1=O	Monascus purpureus	microbial growth, broth dilution	–	–	MIC	6.25 µM (≈ 2.07 µg/mL)
CC1(C)S[C@@H]2[C@H](NC(=O)[C@H](N)c3ccccc3)C(=O)N2[C@H]1C(=O)O	Plesiomonas shigelloides	microbial growth, agar dilution	–	26.93 µM	inhibition	100%
CCOC(=O)c1c(NC(=O)c2c(F)c(F)c(F)c(F)c2F)sc2c1CCN(CC)C2	Mycobacterium tuberculosis	microbial killing	H37RV	21 days	MBC	< 5 µM
NC(=O)c1cccc(-c2nc(N3CCC(c4ccccn4)C3)c3ccccc3n2)c1 (stereo not drawn)	Trypanosoma cruzi	parasite growth, imaging	U2OS	intracellular, amastigote	IC50	9.33 µM
COc1ccccc1CNC(=O)c1cc(-c2ccccc2)sc1N	Mycobacterium tuberculosis	microbial growth, resazurin	H37RV	–	MIC	> 200 µM
O=C1NN=C(N=Cc2ccc(O)cc2O)C1=NNn1c(-c2ccccc2)nc2ccccc2c1=O	Monascus purpureus	microbial growth, broth dilution	–	–	MIC	53.5 µM (≈ 25 µg/mL)
CCCCNC(=O)c1c(N)sc2c1CCCC2	Mycobacterium tuberculosis	microbial growth, resazurin	H37RV	–	MIC	> 300 µM
CC1=NN(CNc2ccc(C(=O)O)cc2)C(=O)C1=NNn1c(-c2ccccc2)nc2ccccc2c1=O	Monascus purpureus	microbial growth, broth dilution	–	–	MIC	101 µM (≈ 50 µg/mL)
c1ccc(C2CCN(c3nc(-c4ccn[nH]4)nc4ccccc34)C2)nc1 (stereo not drawn)	Trypanosoma cruzi	parasite growth, imaging	U2OS	intracellular, amastigote	IC50	14.3 µM
CCCCNC(=O)c1c(N)sc2c1CCN(CC)C2	Mycobacterium tuberculosis	microbial growth, resazurin	H37RV	–	IC50	> 300 µM
c1ccc2c(N3CCCCC3)nc(-c3ccncn3)nc2c1	Trypanosoma cruzi	parasite growth, imaging	U2OS	intracellular, amastigote	IC50	32.4 µM
CCOC(=O)c1cc(-c2ccccc2)sc1NC(=O)c1cc(C(F)(F)F)cc(C(F)(F)F)c1	Mycobacterium tuberculosis	microbial growth, resazurin	H37RV	–	MIC	> 200 µM
